Columns and labels:
Format in all cases: in vivo, human
[1] = system: locally advanced rectal cancer; assay: Disease-free survival, recurrence and progression events
In short: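 They also received capecitabine 825 mg/m2 twice daily and RT 50–50.4 Gy in 25 or 28 fractions, 5 days/week, for 5–5.5 weeks. DFS was estimated by Kaplan–Meier with two-sided 95% CI.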

[2] = system: patients with locally advanced rectal cancer; assay: Treatment-emergent adverse events
[3] = system: locally advanced rectal cancer; assay: Tumor response
[4] = Plasma pharmacokinetics on fraction day
[5] = Overall, peposertib 50-250 mg + RT + capecitabine, n = 19
[6] = peposertib 50 mg + RT + capecitabine, n = 1
[7] = peposertib 100 mg + RT + capecitabine, n = 6
[8] = peposertib 150 mg + RT + capecitabine, n = 6
[9] = peposertib 250 mg + RT + capecitabine, n = 6

COc1ccc([C@@H](O)c2cc(-c3ncnc4cc(N5CCOCC5)ccc34)c(F)cc2Cl)nn1 [Peposertib]
6 (32) n (%): Patients with any Peposertib-related serious TEAE [2, 5]
47.4%: Most frequently reported TEAE: fatigue ([2]; across all cohorts, n = 9) | Most frequently reported TEAE: nausea ([2]; across all cohorts, n = 9) | Most frequently reported TEAE: proctitis ([2]; across all cohorts, n = 9)
15.8%: Grade ≥3 TEAE: diarrhea ([2]; all cohorts, n = 19) | Grade ≥3 TEAE: enterocolitis ([2]; all cohorts, n = 19) | cCR rate ([3]; 8 weeks after CRT completion, all cohorts, n = 3 of 19)
14 (74) n (%): Patients with any Grade ≥3 TEAE [2, 5]
1 (17) n (%): Patients with any RT-related grade ≥4 TEAE [2, 7] | Patients with any Capecitabine-related grade ≥4 TEAE [2, 8] | Patients with any Grade ≥4 TEAE [2, 8] | Patients with any Peposertib-related grade ≥4 TEAE [2, 8] | Patients with any RT-related grade ≥4 TEAE [2, 8] | Patients with any TEAE leading to permanent discontinuation of RT [2, 8] | Patients with any TEAE leading to permanent discontinuation of capecitabine [2, 8] | Patients with any TEAE leading to permanent discontinuation of peposertib [2, 8] | Patients with any TEAE leading to permanent discontinuation of RT [2, 9]
78.9%: Most frequently reported TEAE: diarrhea ([2]; across all cohorts, n = 15)
3 (50) n (%): Patients with any Peposertib-related grade ≥ 3TEAE [2, 7] | Patients with any Serious TEAE [2, 7] | Patients with any Capecitabine-related serious TEAE [2, 9] | Patients with any RT-related serious TEAE [2, 9] | Patients with any TEAE leading to permanent discontinuation of peposertib [2, 9]
21.2 months: Median DFS ([1]; all cohorts, 95% CI, 18.0–not done)
1 (5.3) n (%): Composite endpoint cCR/pCR: Responders [3, 5]
300 to 360 min: half-life ([4]; human, plasma, oral, Mean terminal half-life, all dosing groups, independent of the dose level)
23.5 mo: Disease-free survival time: maximum [1, 5]
5.3%: Composite endpoint cCR/pCR rate ([3]; all cohorts, one of 19 patients (100-mg cohort))
5 (26.3) n (%): Disease-free survival time: Number of events (PD, deaths) [1, 5]
17 (90) n (%): Patients with any Peposertib-related TEAE [2, 5]
5 (83.3) n (%): Patients with any Peposertib-related TEAE [2, 8] | Patients with any RT-related grade ≥3 TEAE [2, 9]
9 (47) n (%): Patients with any RT-related grade ≥3 TEAE [2, 5]
none: Locoregional recurrence within the study period ([1]; nine patients who underwent surgery, follow-up of up to 2 years) | Patients achieving pCR ([3]; of the nine patients who opted for surgery)
dose proportional: Dose proportionality of exposure ([4]; across all dose levels after single and multiple dosing)
3 (50.0) n (%): Clinical response: Near-complete response [3, 9]
5 (26) n (%): Patients with any Capecitabine-related grade ≥4 TEAE [2, 5] | Patients with any Capecitabine-related serious TEAE [2, 5] | Patients with any Grade ≥4 TEAE [2, 5] | Patients with any Peposertib-related grade ≥4 TEAE [2, 5] | Patients with any RT-related serious TEAE [2, 5]
8 (42.1) n (%): Clinical response: Near-complete response [3, 5]
7 (37) n (%): Patients with any Serious TEAE [2, 5]
0 n (%): Patients with any TEAE leading to death [2, 5] | Patients with any TEAE leading to study discontinuation [2, 5] | Patients with any Capecitabine-related serious TEAE [2, 6] | Patients with any Peposertib-related serious TEAE [2, 6] | Patients with any RT-related serious TEAE [2, 6] | Patients with any Serious TEAE [2, 6] | Patients with any TEAE leading to death [2, 6] | Patients with any TEAE leading to study discontinuation [2, 6] | Patients with any TEAE leading to death [2, 7] | Patients with any TEAE leading to study discontinuation [2, 7] | Patients with any Capecitabine-related serious TEAE [2, 8] | Patients with any Peposertib-related serious TEAE [2, 8] | Patients with any RT-related serious TEAE [2, 8] | Patients with any Serious TEAE [2, 8] | Patients with any TEAE leading to death [2, 8] | Patients with any TEAE leading to study discontinuation [2, 8] | Patients with any TEAE leading to death [2, 9] | Patients with any TEAE leading to study discontinuation [2, 9]
3 (15.8) n (%): Patients with any TEAE leading to permanent discontinuation of capecitabine [2, 5] | Clinical complete response: Responders [3, 5] | Clinical response: Complete response [3, 5]
6 (100) n (%): Patients with any Capecitabine-related TEAE [2, 7] | Patients with any RT-related TEAE [2, 7] | Patients with any TEAE [2, 7] | Patients with any Capecitabine-related TEAE [2, 8] | Patients with any RT-related TEAE [2, 8] | Patients with any TEAE [2, 8] | Patients with any Capecitabine-related TEAE [2, 9] | Patients with any Capecitabine-related grade ≥3 TEAE [2, 9] | Patients with any Grade ≥3 TEAE [2, 9] | Patients with any Peposertib-related TEAE [2, 9] | Patients with any Peposertib-related grade ≥ 3TEAE [2, 9] | Patients with any RT-related TEAE [2, 9] | Patients with any TEAE [2, 9]
five: Progression events at data cutoff ([1]; three deaths, two progressive disease events)
36.8%: Grade ≥3 TEAE: lymphocyte count decreased ([2]; all cohorts, n = 19)
21.1%: Grade ≥3 TEAE: lymphopenia ([2]; all cohorts, n = 19)
4 (21.1) n (%): Clinical response: Incomplete response [3, 5]
4 (21) n (%): Patients with any RT-related grade ≥4 TEAE [2, 5] | Patients with any TEAE leading to permanent discontinuation of peposertib [2, 5]
No relevant peposertib accumulation: Accumulation after multiple once-daily dosing ([4]; in vivo)
1 n: Grade 4 TEAE: lymphocyte count decrease ([2]; 100-mg cohort) | Grade 4 TEAE: lymphopenia ([2]; 100-mg cohort) | Grade 4 TEAE: lymphopenia ([2]; 150-mg cohort) | Grade 4 TEAE: enterocolitis ([2]; 250-mg cohort) | Grade 4 TEAE: leukopenia and lymphocyte count decrease ([2]; 250-mg cohort)
19 (100) n (%): Patients with any Capecitabine-related TEAE [2, 5] | Patients with any RT-related TEAE [2, 5] | Patients with any TEAE [2, 5]
10 (53) n (%): Patients with any Capecitabine-related grade ≥3 TEAE [2, 5]
5 (83) n (%): Patients with any Peposertib-related TEAE [2, 7]
2 (11) n (%): Patients with any TEAE leading to permanent discontinuation of RT [2, 5]
1 (16.7) n (%): Clinical complete response: Responders [3, 7] | Clinical response: Complete response [3, 7] | Clinical response: Incomplete response [3, 7] | Composite endpoint cCR/pCR: Responders [3, 7] | Clinical complete response: Responders [3, 8] | Clinical response: Complete response [3, 8] | Clinical complete response: Responders [3, 9] | Clinical response: Complete response [3, 9] | Clinical response: Incomplete response [3, 9]
65.9%: Disease-free survival rate at 18 months ([1]; all cohorts, Kaplan-Meier estimate, 95% CI, 25.9–87.9)
1 (100) n (%): Patients with any Capecitabine-related TEAE [2, 6] | Patients with any Peposertib-related TEAE [2, 6] | Patients with any RT-related TEAE [2, 6] | Patients with any TEAE [2, 6] | Clinical response: Near-complete response [3, 6]
0 (0) n (%): Patients with any Capecitabine-related grade ≥3 TEAE [2, 6] | Patients with any Capecitabine-related grade ≥4 TEAE [2, 6] | Patients with any Grade ≥3 TEAE [2, 6] | Patients with any Grade ≥4 TEAE [2, 6] | Patients with any Peposertib-related grade ≥ 3TEAE [2, 6] | Patients with any Peposertib-related grade ≥4 TEAE [2, 6] | Patients with any RT-related grade ≥3 TEAE [2, 6] | Patients with any RT-related grade ≥4 TEAE [2, 6] | Patients with any TEAE leading to permanent discontinuation of RT [2, 6] | Patients with any TEAE leading to permanent discontinuation of capecitabine [2, 6] | Patients with any TEAE leading to permanent discontinuation of peposertib [2, 6] | Patients with any TEAE leading to permanent discontinuation of RT [2, 7] | Patients with any TEAE leading to permanent discontinuation of capecitabine [2, 7] | Patients with any TEAE leading to permanent discontinuation of peposertib [2, 7] | Clinical response: Progressive disease [3, 5] | Pathologic complete response: Responders [3, 5] | Clinical complete response: Responders [3, 6] | Clinical response: Complete response [3, 6] | Clinical response: Incomplete response [3, 6] | Clinical response: Progressive disease [3, 6] | Composite endpoint cCR/pCR: Responders [3, 6] | Pathologic complete response: Responders [3, 6] | Clinical response: Progressive disease [3, 7] | Pathologic complete response: Responders [3, 7] | Clinical response: Progressive disease [3, 8] | Composite endpoint cCR/pCR: Responders [3, 8] | Pathologic complete response: Responders [3, 8] | Clinical response: Progressive disease [3, 9] | Composite endpoint cCR/pCR: Responders [3, 9] | Pathologic complete response: Responders [3, 9]
2 (33) n (%): Patients with any Capecitabine-related grade ≥3 TEAE [2, 7] | Patients with any Capecitabine-related grade ≥4 TEAE [2, 7] | Patients with any Capecitabine-related serious TEAE [2, 7] | Patients with any Grade ≥4 TEAE [2, 7] | Patients with any Peposertib-related grade ≥4 TEAE [2, 7] | Patients with any Peposertib-related serious TEAE [2, 7] | Patients with any RT-related grade ≥3 TEAE [2, 7] | Patients with any RT-related serious TEAE [2, 7] | Patients with any Capecitabine-related grade ≥3 TEAE [2, 8] | Patients with any RT-related grade ≥3 TEAE [2, 8] | Patients with any Capecitabine-related grade ≥4 TEAE [2, 9] | Patients with any Grade ≥4 TEAE [2, 9] | Patients with any Peposertib-related grade ≥4 TEAE [2, 9] | Patients with any RT-related grade ≥4 TEAE [2, 9] | Patients with any TEAE leading to permanent discontinuation of capecitabine [2, 9]
2 (33.3) n (%): Clinical response: Near-complete response [3, 7] | Clinical response: Incomplete response [3, 8] | Clinical response: Near-complete response [3, 8]
13 (68) n (%): Patients with any Peposertib-related grade ≥ 3TEAE [2, 5]
0 mo: Disease-free survival time: Minimum [1, 5]
4 (67) n (%): Patients with any Grade ≥3 TEAE [2, 7] | Patients with any Grade ≥3 TEAE [2, 8] | Patients with any Peposertib-related grade ≥ 3TEAE [2, 8] | Patients with any Peposertib-related serious TEAE [2, 9] | Patients with any Serious TEAE [2, 9]
21.2 mo: Disease-free survival time: Median [1, 5]
73.7%: Patients with grade ≥3 TEAE ([2]; all cohorts, 14 of 19 patients)
